Results on 3 molecules are retold here after ChEMBL document CHEMBL1145281, “Potent bombesin-like peptides for GRP-receptor targeting of tumors with 99mTc: a preclinical study” (J Med Chem, 2005).

Test [1] concerns the target T1, Gastrin-releasing peptide receptor (Homo sapiens, UniProt P30550). Briefly: Inhibition of gastrin releasing peptide receptor expressed in human prostate cancer cells. Format: cell-based, Cancer cell lines.
In test [2] the target is T2, Bombesin receptor subtype-3 (Homo sapiens, UniProt P32247).
T2 sequence (P32247 whole entry): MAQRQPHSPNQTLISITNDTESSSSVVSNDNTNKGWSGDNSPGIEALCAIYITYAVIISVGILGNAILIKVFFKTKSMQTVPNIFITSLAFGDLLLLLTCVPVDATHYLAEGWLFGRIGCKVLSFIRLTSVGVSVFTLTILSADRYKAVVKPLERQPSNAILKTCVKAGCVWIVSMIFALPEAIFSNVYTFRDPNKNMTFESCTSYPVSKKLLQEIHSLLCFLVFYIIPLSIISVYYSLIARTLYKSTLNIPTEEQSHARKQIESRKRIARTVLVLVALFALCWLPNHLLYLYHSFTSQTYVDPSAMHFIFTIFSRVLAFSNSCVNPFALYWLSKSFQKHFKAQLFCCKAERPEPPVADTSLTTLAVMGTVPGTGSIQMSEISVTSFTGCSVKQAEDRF
Briefly: Inhibition of bombesin subtype 3 receptor expressed in human lung carcinoids.

The target in test [3] is T1, Gastrin-releasing peptide receptor. Briefly: Displacement of [125 I-Tyr4]BB from human gastrin releasing peptide receptor expressed in PC-3 cell membranes.
Another test relates to PC-3. Briefly: Equilibrium constant of compound for binding to the active sites in human PC-3 cell membranes. The format is functional. In short, it runs like this:
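Saturation binding of 99mTc/99gTc-labelled peptides in PC-3 membrane homogenates (50 μg protein), 0.06–12 nM total peptide, two triplicate sets for total and nonspecific binding. HEPES pH 7.6 buffer with 1% BSA, 5.5 mM MgCl2, 35 μM bacitracin. 1 h at 37 °C. Nonspecific binding defined with [Tyr4]BB. Kd from Scatchard analysis.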

Each structure is given as a SMILES string. A value given as a limit tells only on which side of the number the result lay.

T1 sequence (P30550 whole entry): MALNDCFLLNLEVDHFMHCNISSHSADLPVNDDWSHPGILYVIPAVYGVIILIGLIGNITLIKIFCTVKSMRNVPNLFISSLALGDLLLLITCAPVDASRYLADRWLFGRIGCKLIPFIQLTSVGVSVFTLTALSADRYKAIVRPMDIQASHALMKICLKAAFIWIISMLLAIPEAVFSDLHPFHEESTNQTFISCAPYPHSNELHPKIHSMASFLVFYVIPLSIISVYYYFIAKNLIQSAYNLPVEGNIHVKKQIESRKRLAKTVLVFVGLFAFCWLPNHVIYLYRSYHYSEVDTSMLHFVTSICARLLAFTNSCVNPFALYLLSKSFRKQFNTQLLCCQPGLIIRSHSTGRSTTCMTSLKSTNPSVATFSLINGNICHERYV

For the molecule `CCCC[C@H](NC(=O)[C@H](CC(C)C)NC(=O)[C@H](Cc1c[nH]cn1)NC(=O)CNC(=O)[C@@H](NC(=O)[C@H](C)NC(=O)[C@H](Cc1c[nH]c2ccccc12)NC(=O)[C@H](CCC(N)=O)NC(=O)COCC(=O)Nc1ccc(CC(CNCCN)CNCCN)cc1)C(C)C)C(N)=O`, the values for the half-inhibitory concentration (IC50) in test [1], in test [2] and in test [3] were 1.3 nM, over 100 nM and 0.6 nM, respectively. Moreover, binding in the test on PC-3 was put at a Kd of 0.14 nM.
The corresponding values for `CSCC[C@H](NC(=O)[C@H](CC(C)C)NC(=O)[C@H](Cc1c[nH]cn1)NC(=O)CNC(=O)[C@@H](NC(=O)[C@H](C)NC(=O)[C@H](Cc1c[nH]c2ccccc12)NC(=O)[C@H](CCC(N)=O)NC(=O)COCC(=O)Nc1ccc(CC(CNCCN)CNCCN)cc1)C(C)C)C(N)=O` are 0.65 nM, 37 nM, 0.08 nM and 0.07 nM.
On to `CCCC[C@H](NC(=O)[C@H](CC(C)C)NC(=O)[C@H](Cc1c[nH]cn1)NC(=O)CNC(=O)[C@@H](NC(=O)[C@H](C)NC(=O)[C@H](Cc1c[nH]c2ccccc12)NC(=O)[C@H](CCC(N)=O)NC(=O)[C@H](CC(N)=O)NC(=O)CNC(=O)[C@H](Cc1ccc(O)cc1)NC(=O)[C@H](CCCN=C(N)N)NC(=O)[C@H](CCC(N)=O)NC(=O)[C@@H]1CCCN1C(=O)C(CNCCN)CNCCN)C(C)C)C(N)=O`, for which the IC50 in test [1] was 1.94 nM; in test [2], over 100 nM; in test [3], 0.15 nM.

The IC50 is the concentration that gives 50% inhibition. As usually defined, the Kd is the equilibrium constant for the complex coming apart. Read a high Kd as weaker binding.
